Experimental findings from ChEMBL document CHEMBL1212810, “Carbon metabolism-mediated myogenic differentiation” (Nat Chem Biol, 2010) are described below.

Calls of active or inactive are those of the source. No cut-off for these calls is given here.

Holding throughout (type): functional, cell-based
Test [1] relates to C2C12. The test can be described thus: Induction of cell differentiation in mouse C2C12 cells assessed as myosin heavy chain expression at 1 uM. The procedure, abridged:
(§1)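 Mouse C2C12 myoblasts were treated with statin. Differentiation was read as myosin heavy chain expression by immunofluorescence.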

Test [2] concerns RD. As to the kind of experiment: Induction of cell differentiation of human RD cells assessed as troponin expression after 4 days by immunofluorescence method. The procedure, abridged:
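Human RD embryonal rhabdomyosarcoma cells were treated in normal growth medium for four days, then scored for differentiation.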

Test [3] deals with RD. The test can be described thus: Inhibition of anchorage-independent growth in human RD cells at 10 uM. In a few lines:
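Human RD embryonal rhabdomyosarcoma cells were treated and scored for anchorage-independent growth on soft agar.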

The subject of test [4] is C2C12. As to the kind of experiment: Inhibition of shATP citrate lyase-induced cell differentiation in mouse C2C12 assessed as myosin heavy chain expression at 100 nM.
In test [5] the test system is C2C12. The test can be described thus: Inhibition of serum withdrawal-induced cell differentiation in mouse C2C12 cells assessed as myosin heavy chain expression.
Test [6] concerns C2C12. The test can be described thus: Induction of cell differentiation in mouse C2C12 cells assessed as myosin heavy chain expression at 10 uM. The procedure, abridged:
as §1

For test [7], the system named is C2C12. As to the kind of experiment: Induction of cell differentiation in mouse C2C12 cells assessed as myosin heavy chain expression at 10 uM in presence of 250 uM cholesterol.
Test [8] relates to C2C12. As to the kind of experiment: Induction of cell differentiation in mouse C2C12 cells assessed as myosin heavy chain expression at 5 uM. The procedure, abridged:
as §1

As to `CC(C)n1c(/C=C/C(O)CC(O)CC(=O)O)c(-c2ccc(F)cc2)c2ccccc21` (centres undefined), the result in the test on C2C12 [1] and in the test with RD [2] was Active. In addition, in the test on RD [3], the inhibition result is “Active”. As for `CC(/C=C/C(=O)NO)=C\[C@@H](C)C(=O)c1ccc(N(C)C)cc1`, in the test on C2C12 [4], the inhibition entry is “Active”. On to `CC(C)CCC[C@@H](C)[C@H]1CC[C@H]2[C@@H]3CC=C4C[C@@H](O)CC[C@]4(C)[C@H]3CC[C@]12C`, for which, in the test on C2C12 [5], the inhibition entry was “Active”.

Regarding `CC(C)c1c(C(=O)Nc2ccccc2)c(-c2ccccc2)c(-c2ccc(F)cc2)n1CC[C@@H](O)C[C@@H](O)CC(=O)O`, the result with C2C12 [1] was Active. Regarding `CC[C@H](C)C(=O)O[C@H]1C[C@H](O)C=C2C=C[C@H](C)[C@H](CC[C@@H](O)C[C@@H](O)CC(=O)O)[C@H]21`, the result in the test with C2C12 [6], in the test with C2C12 [7] and in the test on C2C12 [8] was Active.
